Article PMC3988263 (European journal of pharmacology, 2011)

Tests used:
[1] = test system: CYP3A (mouse liver microsomes)
pentylenetetrazol model = conditions: ref Handforth et al., 2010; cited from earlier work
[2] = test system: mouse liver microsomes (cytochrome P450, harmaline O-demethylation); assay: Harmaline O-demethylation to harmalol in mouse liver microsomes; assay type: in vitro ADME
human recombinant CYP3A4 = conditions: ref Bui et al., 2008; cited from earlier work
[3] = test system: high voltage calcium channels; conditions: at 100 µM; ref Huang et al., 2004; Li et al., 2005; cited from earlier work
[4] = test system: mice (sedation/motor function); assay: Horizontal wire test of behavioral toxicity; assay type: in vivo, mouse
[5] = test system: harmaline-induced tremor in ICR mice; assay: Tremor measurement in the harmaline model; assay type: in vivo, mouse; conditions: harmaline 20 mg/kg
In short: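 Male ICR mice (20–24 g) sat on a motion-sensing platform; 20 min baseline, then harmaline 20 mg/kg, then test compound or saline vehicle 15 min later (time 0); 100 min recording; 5–6 mice/group. Read-out was 10–16 Hz motion power as % of 0–33 Hz power over 20–60 and 60–100 min. Reduction = 100×(1−[(DT−DB)/(mean VT−mean VB)]) versus vehicle group; repeated-measures ANOVA.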

[6] = test system: mice (sedation or ataxia); assay: Gross observation in open fields; assay type: in vivo, mouse; conditions: doses below 200 mg/kg
[7] = test system: mice (retention time on inverted wire grid); assay: Inverted grid test of behavioral toxicity; assay type: in vivo, mouse
[8] = test system: GABAA receptor α1-null mice (tremor); assay: Tremor measurement in the GABAA receptor α1-null model; assay type: in vivo, mouse; conditions: for tremor reduction compared to baseline: 20 mg/kg i.p., 30 min after drug, tail suspension
human CYP2D6 = conditions: ref Bui et al., 2008; cited from earlier work
[9] = test system: cytochrome P450 (harmaline O-demethylation to harmalol); assay: Harmaline O-demethylation to harmalol in mouse liver microsomes; assay type: in vitro ADME; conditions: mouse, mouse liver microsomes, pH 7.5, probe harmaline (10 µM)
[10] = ref Ertel and Clozel, 1997; cited from earlier work
blood pressure = conditions: ref Dogrul et al., 2003; cited from earlier work
[11] = 12.5 mg/kg i.p., 20–60 min post-drug
[12] = 12.5 mg/kg i.p., 60–100 min post-drug

## CC(C)[C@H]1c2ccc(F)cc2CC[C@@]1(CCN(C)CCCc1nc2ccccc2[nH]1)OC(=O)C1CC1.Cl.Cl [NNC 55-0396, (1S,2S)-2-(2-(N-[(3-benzimidazol-2-yl)propyl]-N-methylamino)ethyl)-6-fluoro-1,2,3,4-tetrahydro-1-isopropyl-2-naphtyl cyclopropanecarboxylate dihydrochloride]
[1]
  Ki: 710 nM
  Ki for testosterone 6-β-hydroxylation relative to mibefradil: over five-fold higher
Pentylenetetrazol model
  anti-seizure efficacy: anti-seizure efficacy
[2]
  Ki: 950 nM
  Ki for harmaline O-demethylation relative to mibefradil: approximately three-fold higher
[2]; drug 100 nM, 10 µM harmaline, mouse liver microsomes
  O-demethylation of harmaline, percentage of normal (mean ± S.D.): 103.7 ± 12.8%
[2]; drug 10 µM, 10 µM harmaline, mouse liver microsomes
  O-demethylation of harmaline, percent of normal (mean ± S.D.): 46.6 ± 5.3%
Human recombinant CYP3A4
  fold higher Ki than mibefradil: 9 fold
[3]
  effect against high voltage calcium channels: no effect
[4]; mouse, in vivo, ip
  dose at which 3/6 failed the horizontal wire test: 300 mg/kg
  maximal dose at which 6/6 mice passed the horizontal wire test: 200 mg/kg
[5]; [11]
  tremor generation reduced compared to the vehicle group: 48.5 ± 12.4%
[5]; [12]
  tremor generation reduced compared to the vehicle group: 48.9 ± 13.6%
[5]; 20 mg/kg i.p., 20–60 min post-drug
  tremor generation reduced compared to the vehicle group: 73.6 ± 20.1%
[5]; 20 mg/kg i.p., 60–100 min post-drug
  tremor generation reduced compared to the vehicle group: 85.1 ± 29.1%
[6]
  gross observations in open fields: sedation or ataxia: did not reveal sedation or ataxia
[7]; drug 20 mg/kg i.p. then harmaline 20 mg/kg s.c.
  appearance (sedation) of drug/harmaline mice: did not appear sedated
[7]; mouse, in vivo
  retention on the inverted grid compared with vehicle/harmaline mice: better than vehicle/harmaline mice
[8]
  tremor reduction compared to baseline: 49.2%
[8]; 40 mg/kg i.p., individual α1-null mouse, retest 30 min later
  effect on the tremor motion power peak: suppressed the tremor motion power peak
Human CYP2D6
  Ki for human CYP2D6 relative to mibefradil: one-fourth that of mibefradil

## COc1ccc2c3c([nH]c2c1)C(C)=NCC3 [harmaline]
[7]; vehicle-pre-treated mice, harmaline 20 mg/kg s.c., test 30 min later
  retention time on the wire grid compared with vehicle/vehicle controls: reduced retention times on the wire grid

## COCC(=O)O[C@]1(CCN(C)CCCc2nc3ccccc3[nH]2)CCc2cc(F)ccc2[C@@H]1C(C)C [mibefradil]
[2]; mouse liver microsomes
  Ki for harmaline O-demethylation relative to NNC 55-0396: less than a third that of NNC 55-0396
[9]
  Ki at 20 min: 290 nM
[10]
  crossing of the blood–brain-barrier: does not cross the blood–brain-barrier
[4]; i.p., tested at 10-min intervals for 1.5 h
  maximal dose at which 6/6 mice passed the horizontal wire test: 20 mg/kg
[4]; mouse, in vivo, ip, 1.5 h
  dose at which 3/6 failed the horizontal wire test: 30 mg/kg
Blood pressure
  dose reported to produce severe hypotension: 30 mg/kg
[5]; [11]
  tremor generation reduced compared to the vehicle group: 23.1 ± 3.9%
[5]; [12]
  tremor generation reduced compared to the vehicle group: 20.8 ± 11.5%
[7]; mouse, in vivo
  appearance (sedation) of drug/harmaline mice: appeared sedated
  retention on the inverted grid compared with vehicle/harmaline mice: worse retention
[8]
  tremor reduction compared to baseline: no effect on tremor
